ChEMBL document CHEMBL1129626, “Cyclic HIV protease inhibitors: synthesis, conformational analysis, P2/P2' structure-activity relationship, and molecular recognition of cyclic ureas” (J Med Chem, 1996)
pKi: −log10 of the molar value.

Legend:
[1] = tested on: Human immunodeficiency virus 1; assay: Inhibition of viral infection in HIV-1 (RF)-infected MT-2 cells with an oligonucleotide-based sandwich hybridization assay.; type: functional, MT2
Method in brief: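 Uninfected MT-2 cells were preincubated for 30 min with serial dilutions of compound, then infected with HIV-1 RF and cultured for 3 days at 37 °C, 5% CO2. Lysates were assayed for viral RNA by microtiter oligonucleotide sandwich hybridization.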

[2] = target: Human immunodeficiency virus type 1 protease (Human immunodeficiency virus 1, UniProt Q72874); assay: Inhibitory activity against HIV-1 protease
Method in brief: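 HIV-1 protease Ki from cleavage of a fluorescent peptide substrate, products resolved by HPLC. Inhibitor was tested at four concentrations spanning 0.1–10 000 nM, the range chosen per inhibitor.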

[3] = Bioavailability as maximal plasma concentration in rats; type: ADME, organism-based; conditions: rat
Method in brief: (§1)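 Rats (n = 4/group) were given an oral dose of 10 mg/kg in a propylene glycol / poly(ethylene glycol) 400 / water formulation. Cmax is the observed peak plasma concentration after the oral dose. F% is AUC(po)/AUC, with AUC taken from time zero to infinity and normalized for dose.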

[4] = Bioavailability in rat; type: ADME, organism-based; conditions: in vivo; method in brief: as §1
[5] = Human immunodeficiency virus 1, MT2

SMILES | IC90 [1] [nM] | pKi [2] | IC90 [1, 5] [nM] | Cmax [3] [nM] | bioavailability [4] [%]
O=C1N(Cc2ccc(CO)cc2)[C@H](Cc2ccccc2)[C@H](O)[C@@H](O)[C@@H](Cc2ccccc2)N1Cc1ccc(CO)cc1 | 51000 | 5.78 |  |  | 
CCCCN1C(=O)N(CCCC)[C@H](Cc2ccccc2)[C@H](O)[C@@H](O)[C@H]1Cc1ccccc1 |  | 8.85 | 680 |  | 
CC(C)CCN1C(=O)N(CCC(C)C)[C@H](Cc2ccccc2)[C@H](O)[C@@H](O)[C@H]1Cc1ccccc1 |  | 7.92 | 3200 |  | 
O=C1N(Cc2cccc(CO)c2)[C@H](Cc2ccccc2)[C@H](O)[C@@H](O)[C@@H](Cc2ccccc2)N1Cc1cccc(CO)c1 |  | 9.85 | 38 | 830 | 18
CC(C)=CCN1C(=O)N(CC=C(C)C)[C@H](Cc2ccccc2)[C@H](O)[C@@H](O)[C@H]1Cc1ccccc1 |  |  | 870 | < 400 | 
O=C1N(CC2CCCC2)[C@H](Cc2ccccc2)[C@H](O)[C@@H](O)[C@@H](Cc2ccccc2)N1CC1CCCC1 |  | 8.37 | 1700 | 200 | 
O=C1N(CC2CCC2)[C@H](Cc2ccccc2)[C@H](O)[C@@H](O)[C@@H](Cc2ccccc2)N1CC1CCC1 |  | 8.89 | 1000 |  | 
O=C1N(Cc2ccccc2)[C@H](Cc2ccccc2)[C@H](O)[C@@H](O)[C@@H](Cc2ccccc2)N1Cc1ccccc1 |  | 8.52 | 830 | 1300 | 
COc1ccccc1CN1C(=O)N(Cc2ccccc2OC)[C@H](Cc2ccccc2)[C@H](O)[C@@H](O)[C@H]1Cc1ccccc1 |  | 5.73 | 22900 |  | 
O=C1N(Cc2cccc(Cl)c2)[C@H](Cc2ccccc2)[C@H](O)[C@@H](O)[C@@H](Cc2ccccc2)N1Cc1cccc(Cl)c1 |  | 9.05 | 1300 | 300 | 
C#CCN1C(=O)N(CC#C)[C@H](Cc2ccccc2)[C@H](O)[C@@H](O)[C@H]1Cc1ccccc1 |  | 7.66 | 42000 |  | 
C=C(C)CN1C(=O)N(CC(=C)C)[C@H](Cc2ccccc2)[C@H](O)[C@@H](O)[C@H]1Cc1ccccc1 |  | 8.14 | 7600 |  | 
COc1cccc(CN2C(=O)N(Cc3cccc(OC)c3)[C@H](Cc3ccccc3)[C@H](O)[C@@H](O)[C@H]2Cc2ccccc2)c1 |  | 8.80 | 1300 |  | 
CCCN1C(=O)N(Cc2ccc3ccccc3c2)[C@H](Cc2ccccc2)[C@H](O)[C@@H](O)[C@H]1Cc1ccccc1 |  | 8.96 | 3300 |  | 
C=COCCN1C(=O)N(CCOC=C)[C@H](Cc2ccccc2)[C@H](O)[C@@H](O)[C@H]1Cc1ccccc1 |  | 7.22 | > 107000 |  | 
C=CCN1C(=O)N(Cc2ccc3ccccc3c2)[C@H](Cc2ccccc2)[C@H](O)[C@@H](O)[C@H]1Cc1ccccc1 |  | 8.85 | 990 |  | 
CCCCCCN1C(=O)N(CCCCCC)[C@H](Cc2ccccc2)[C@H](O)[C@@H](O)[C@H]1Cc1ccccc1 |  | 8.34 | > 102000 |  | 
O=C1N(Cc2cccnc2)[C@H](Cc2ccccc2)[C@H](O)[C@@H](O)[C@@H](Cc2ccccc2)N1Cc1ccc2ccccc2c1 |  | 8.28 | 720 |  | 
COCCOCCN1C(=O)N(CCOCCOC)[C@H](Cc2ccccc2)[C@H](O)[C@@H](O)[C@H]1Cc1ccccc1 |  | 5.11 | > 94000 |  | 

SMILES | IC90 [1] [nM] | pKi [2] | IC90 [1, 5] [nM] | Cmax [3] [nM] | bioavailability [4] [%]
O=C1N(Cc2cccc(C(F)(F)F)c2)[C@H](Cc2ccccc2)[C@H](O)[C@@H](O)[C@@H](Cc2ccccc2)N1Cc1cccc(C(F)(F)F)c1 |  |  | 7800 |  | 
CC(C)CCCN1C(=O)N(CCCC(C)C)[C@H](Cc2ccccc2)[C@H](O)[C@@H](O)[C@H]1Cc1ccccc1 |  | 8.15 | 8100 |  | 
O=C1N(Cc2cccc(Br)c2)[C@H](Cc2ccccc2)[C@H](O)[C@@H](O)[C@@H](Cc2ccccc2)N1Cc1cccc(Br)c1 |  | 8.85 | 1200 |  | 
O=C1N(Cc2ccncc2)[C@H](Cc2ccccc2)[C@H](O)[C@@H](O)[C@@H](Cc2ccccc2)N1Cc1ccncc1 |  | 7.05 | 98000 |  | 
O=C1N(Cc2ccncc2)[C@H](Cc2ccccc2)[C@H](O)[C@@H](O)[C@@H](Cc2ccccc2)N1Cc1ccc2ccccc2c1 |  | 8.16 | 2700 |  | 
O=C1N(Cc2ccc(F)cc2)[C@H](Cc2ccccc2)[C@H](O)[C@@H](O)[C@@H](Cc2ccccc2)N1Cc1ccc2ccccc2c1 |  | 8.44 | 1100 |  | 
O=C1N(Cc2ccccn2)[C@H](Cc2ccccc2)[C@H](O)[C@@H](O)[C@@H](Cc2ccccc2)N1Cc1ccccn1 |  | 6.84 | 49000 |  | 
O=C1N(Cc2cccnc2)[C@H](Cc2ccccc2)[C@H](O)[C@@H](O)[C@@H](Cc2ccccc2)N1Cc1cccnc1 |  | 8.01 | 8800 |  | 
CC(C)CCCCN1C(=O)N(CCCCC(C)C)[C@H](Cc2ccccc2)[C@H](O)[C@@H](O)[C@H]1Cc1ccccc1 |  | 7.52 | > 95000 |  | 
O=C1N(Cc2ccc(C(F)(F)F)cc2)[C@H](Cc2ccccc2)[C@H](O)[C@@H](O)[C@@H](Cc2ccccc2)N1Cc1ccc(C(F)(F)F)cc1 |  |  | 7200 |  | 
CCCN1C(=O)N(CCC)[C@H](Cc2ccccc2)[C@H](O)[C@@H](O)[C@H]1Cc1ccccc1 |  | 8.10 | 54000 |  | 
O=C1N(CC2CCCCC2)[C@H](Cc2ccccc2)[C@H](O)[C@@H](O)[C@@H](Cc2ccccc2)N1CC1CCCCC1 |  | 7.43 | > 96000 |  | 
CN1C(=O)N(C)[C@H](Cc2ccccc2)[C@H](O)[C@@H](O)[C@H]1Cc1ccccc1 |  | 5.24 | > 141000 |  | 
CCN1C(=O)N(CC)[C@H](Cc2ccccc2)[C@H](O)[C@@H](O)[C@H]1Cc1ccccc1 |  | 7.00 | > 132000 |  | 
O=C1N(CCN2CCOCC2)[C@H](Cc2ccccc2)[C@H](O)[C@@H](O)[C@@H](Cc2ccccc2)N1CCN1CCOCC1 |  |  | > 91000 |  | 
O=C1N(Cc2cccc([N+](=O)[O-])c2)[C@H](Cc2ccccc2)[C@H](O)[C@@H](O)[C@@H](Cc2ccccc2)N1Cc1cccc([N+](=O)[O-])c1 |  | 8.55 | 970 |  | 
O=C1N(Cc2cccc(F)c2)[C@H](Cc2ccccc2)[C@H](O)[C@@H](O)[C@@H](Cc2ccccc2)N1Cc1cccc(F)c1 |  | 8.52 | 710 |  | 
O=C1N(Cc2ccccc2Cl)[C@H](Cc2ccccc2)[C@H](O)[C@@H](O)[C@@H](Cc2ccccc2)N1Cc1ccccc1Cl |  | 6.62 | 11300 |  | 
CC(C)CCCCCN1C(=O)N(CCCCCC(C)C)[C@H](Cc2ccccc2)[C@H](O)[C@@H](O)[C@H]1Cc1ccccc1 |  | 6.96 | > 18000 |  | 

SMILES | IC90 [1] [nM] | pKi [2] | IC90 [1, 5] [nM] | Cmax [3] [nM] | bioavailability [4] [%]
CCCCCN1C(=O)N(CCCCC)[C@H](Cc2ccccc2)[C@H](O)[C@@H](O)[C@H]1Cc1ccccc1 |  | 8.80 | 1500 |  | 
Cc1ccc(CN2C(=O)N(Cc3ccc(C)cc3)[C@H](Cc3ccccc3)[C@H](O)[C@@H](O)[C@H]2Cc2ccccc2)cc1 |  | 8.24 | 4300 |  | 
COCCN1C(=O)N(CCOC)[C@H](Cc2ccccc2)[C@H](O)[C@@H](O)[C@H]1Cc1ccccc1 |  | 6.10 | > 114000 |  | 
CCCCCCCN1C(=O)N(CCCCCCC)[C@H](Cc2ccccc2)[C@H](O)[C@@H](O)[C@H]1Cc1ccccc1 |  | 6.59 | > 96000 |  | 
CCC(C)CCN1C(=O)N(CCC(C)CC)[C@H](Cc2ccccc2)[C@H](O)[C@@H](O)[C@H]1Cc1ccccc1 (stereo partly specified) |  | 7.44 |  |  | 
Cc1cccc(CN2C(=O)N(Cc3cccc(C)c3)[C@H](Cc3ccccc3)[C@H](O)[C@@H](O)[C@H]2Cc2ccccc2)c1 |  | 8.15 | 2400 |  | 
O=C1N(Cc2cccc(I)c2)[C@H](Cc2ccccc2)[C@H](O)[C@@H](O)[C@@H](Cc2ccccc2)N1Cc1cccc(I)c1 |  | 9.38 | 3000 |  | 
O=C1N(Cc2ccc(F)cc2)[C@H](Cc2ccccc2)[C@H](O)[C@@H](O)[C@@H](Cc2ccccc2)N1Cc1ccc(F)cc1 |  | 8.85 | 600 | 1600 | 
CCCCN1C(=O)N(Cc2ccc3ccccc3c2)[C@H](Cc2ccccc2)[C@H](O)[C@@H](O)[C@H]1Cc1ccccc1 |  | 9.22 | 750 |  | 
CC(C)CN1C(=O)N(CC(C)C)[C@H](Cc2ccccc2)[C@H](O)[C@@H](O)[C@H]1Cc1ccccc1 |  | 7.31 | > 100000 |  | 
O=C1N(Cc2ccc3ccccc3c2)[C@H](Cc2ccccc2)[C@H](O)[C@@H](O)[C@@H](Cc2ccccc2)N1CC1CC1 |  | 8.82 | 1300 |  | 
O=C1N(Cc2ccccc2F)[C@H](Cc2ccccc2)[C@H](O)[C@@H](O)[C@@H](Cc2ccccc2)N1Cc1ccccc1F |  | 7.47 | 5500 |  | 
O=C1N(Cc2ccc(CO)cc2)[C@H](Cc2ccccc2)[C@H](O)[C@@H](O)[C@@H](Cc2ccccc2)N1Cc1ccc2ccccc2c1 |  | 9.03 | 210 |  | 
O=C1N(Cc2ccccc2)[C@H](Cc2ccccc2)[C@H](O)[C@@H](O)[C@@H](Cc2ccccc2)N1Cc1ccc2ccccc2c1 |  | 8.64 | 7500 |  | 
Nc1cccc(CN2C(=O)N(Cc3ccc4ccccc4c3)[C@H](Cc3ccccc3)[C@H](O)[C@@H](O)[C@H]2Cc2ccccc2)c1 |  | 9.00 | 84 |  | 
CCOCCN1C(=O)N(CCOCC)[C@H](Cc2ccccc2)[C@H](O)[C@@H](O)[C@H]1Cc1ccccc1 |  | 5.96 | > 106000 |  | 
O=C1N(Cc2ccc(Br)cc2)[C@H](Cc2ccccc2)[C@H](O)[C@@H](O)[C@@H](Cc2ccccc2)N1Cc1ccc(Br)cc1 |  | 7.57 | 8100 |  | 
O=C1N(Cc2ccc(Cl)cc2)[C@H](Cc2ccccc2)[C@H](O)[C@@H](O)[C@@H](Cc2ccccc2)N1Cc1ccc(Cl)cc1 |  | 8.28 | 4500 |  | 
COc1ccc(CN2C(=O)N(Cc3ccc(OC)cc3)[C@H](Cc3ccccc3)[C@H](O)[C@@H](O)[C@H]2Cc2ccccc2)cc1 |  | 6.80 | 7600 |  | 
